A word on the IC50: it is the midpoint of a concentration-inhibition curve. Low readings indicate greater potency in that assay, high ones weaker potency in that assay. By Ki is commonly meant the equilibrium dissociation constant of an inhibitor or competing ligand from its target.

Structures are written as SMILES.

Assay [1] can be described thus: Inhibition of the contraction on electrical stimulation of cardiac muscle using rat right ventricular muscle strips. Format: functional, tissue-based. The following applies: Muscle tissue. A digest of the protocol: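 Contractility test on intact rat ventricular muscle strips. The read-out reflects both tissue penetration and receptor action. Values are means of three to five experiments, expressed as IC50.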

Assay [2] in a line: Inhibitory activity against ryanodine receptor in Mouse brain. It counts as functional, tissue-based.
The nature of assay [3]: Inhibitory activity against ryanodine receptor in rabbit muscle. Format: functional, Oryctolagus cuniculus. In a few lines: (§1)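 Ryanodine receptor binding assays on tissue preparations. Values are means of three to five experiments, each run in duplicate. Results are reported as Ki for the cardiac ventricle preparation.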
Assay [4] has as its target Ryanodine receptor 1 (Oryctolagus cuniculus) (UniProt P11716). In words: Displacement of [3H]ryanodine from ryanodine receptor(ryr) of rabbit skeletal muscle. In a few lines: (§2)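 Radioligand displacement assays of [3H]ryanodine binding at the ryanodine receptor, one each on rabbit skeletal muscle, mouse brain and canine ventricle preparations. Values are means of three to five experiments, each run in duplicate; standard error is reported as percent of the mean.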
(In a radioligand displacement assay an active substance lowers the binding of a labelled ligand.)

In assay [5] the target is Ryanodine receptor 2 (Mus musculus) (UniProt E9Q401). In words: Displacement of [3H]ryanodine from ryanodine receptor(ryr) of Mouse brain.
The nature of assay [6]: Inhibition of contraction on electrical stimulation of cardiac muscle using rat right ventricular muscle strips. It counts as functional, Muscle tissue. A digest of the protocol: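 Physiological function test on intact rat ventricular muscle strips, in which the read-out depends on both tissue penetration and receptor potency. Values are expressed as IC50 from three to five experiments; standard error is reported as percent of the mean.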

The target of assay [7] is T1, Ryanodine receptor 2 (Canis lupus familiaris) (UniProt Q8WN72).
T1 sequence (whole entry): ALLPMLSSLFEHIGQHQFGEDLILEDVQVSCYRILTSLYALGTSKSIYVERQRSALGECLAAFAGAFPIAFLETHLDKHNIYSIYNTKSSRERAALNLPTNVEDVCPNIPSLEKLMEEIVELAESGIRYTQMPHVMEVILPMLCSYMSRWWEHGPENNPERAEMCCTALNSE
In words: Displacement of [3H]ryanodine binding to ryanodine receptor(ryr) in canine left ventricular membranes. Format: cell membranes. A digest of the protocol: as §2

The target in assay [8] is T2, Ryanodine receptor 2 (Canis lupus familiaris, UniProt Q8WN72).
T2 sequence (Q8WN72 whole entry): T1 sequence (whole entry)
In words: Binding affinity towards ryanodine receptor in canine ventrical preparation. In a few lines:
as §1

Sequence of Ryanodine receptor 1 (Oryctolagus cuniculus) (P11716 whole entry): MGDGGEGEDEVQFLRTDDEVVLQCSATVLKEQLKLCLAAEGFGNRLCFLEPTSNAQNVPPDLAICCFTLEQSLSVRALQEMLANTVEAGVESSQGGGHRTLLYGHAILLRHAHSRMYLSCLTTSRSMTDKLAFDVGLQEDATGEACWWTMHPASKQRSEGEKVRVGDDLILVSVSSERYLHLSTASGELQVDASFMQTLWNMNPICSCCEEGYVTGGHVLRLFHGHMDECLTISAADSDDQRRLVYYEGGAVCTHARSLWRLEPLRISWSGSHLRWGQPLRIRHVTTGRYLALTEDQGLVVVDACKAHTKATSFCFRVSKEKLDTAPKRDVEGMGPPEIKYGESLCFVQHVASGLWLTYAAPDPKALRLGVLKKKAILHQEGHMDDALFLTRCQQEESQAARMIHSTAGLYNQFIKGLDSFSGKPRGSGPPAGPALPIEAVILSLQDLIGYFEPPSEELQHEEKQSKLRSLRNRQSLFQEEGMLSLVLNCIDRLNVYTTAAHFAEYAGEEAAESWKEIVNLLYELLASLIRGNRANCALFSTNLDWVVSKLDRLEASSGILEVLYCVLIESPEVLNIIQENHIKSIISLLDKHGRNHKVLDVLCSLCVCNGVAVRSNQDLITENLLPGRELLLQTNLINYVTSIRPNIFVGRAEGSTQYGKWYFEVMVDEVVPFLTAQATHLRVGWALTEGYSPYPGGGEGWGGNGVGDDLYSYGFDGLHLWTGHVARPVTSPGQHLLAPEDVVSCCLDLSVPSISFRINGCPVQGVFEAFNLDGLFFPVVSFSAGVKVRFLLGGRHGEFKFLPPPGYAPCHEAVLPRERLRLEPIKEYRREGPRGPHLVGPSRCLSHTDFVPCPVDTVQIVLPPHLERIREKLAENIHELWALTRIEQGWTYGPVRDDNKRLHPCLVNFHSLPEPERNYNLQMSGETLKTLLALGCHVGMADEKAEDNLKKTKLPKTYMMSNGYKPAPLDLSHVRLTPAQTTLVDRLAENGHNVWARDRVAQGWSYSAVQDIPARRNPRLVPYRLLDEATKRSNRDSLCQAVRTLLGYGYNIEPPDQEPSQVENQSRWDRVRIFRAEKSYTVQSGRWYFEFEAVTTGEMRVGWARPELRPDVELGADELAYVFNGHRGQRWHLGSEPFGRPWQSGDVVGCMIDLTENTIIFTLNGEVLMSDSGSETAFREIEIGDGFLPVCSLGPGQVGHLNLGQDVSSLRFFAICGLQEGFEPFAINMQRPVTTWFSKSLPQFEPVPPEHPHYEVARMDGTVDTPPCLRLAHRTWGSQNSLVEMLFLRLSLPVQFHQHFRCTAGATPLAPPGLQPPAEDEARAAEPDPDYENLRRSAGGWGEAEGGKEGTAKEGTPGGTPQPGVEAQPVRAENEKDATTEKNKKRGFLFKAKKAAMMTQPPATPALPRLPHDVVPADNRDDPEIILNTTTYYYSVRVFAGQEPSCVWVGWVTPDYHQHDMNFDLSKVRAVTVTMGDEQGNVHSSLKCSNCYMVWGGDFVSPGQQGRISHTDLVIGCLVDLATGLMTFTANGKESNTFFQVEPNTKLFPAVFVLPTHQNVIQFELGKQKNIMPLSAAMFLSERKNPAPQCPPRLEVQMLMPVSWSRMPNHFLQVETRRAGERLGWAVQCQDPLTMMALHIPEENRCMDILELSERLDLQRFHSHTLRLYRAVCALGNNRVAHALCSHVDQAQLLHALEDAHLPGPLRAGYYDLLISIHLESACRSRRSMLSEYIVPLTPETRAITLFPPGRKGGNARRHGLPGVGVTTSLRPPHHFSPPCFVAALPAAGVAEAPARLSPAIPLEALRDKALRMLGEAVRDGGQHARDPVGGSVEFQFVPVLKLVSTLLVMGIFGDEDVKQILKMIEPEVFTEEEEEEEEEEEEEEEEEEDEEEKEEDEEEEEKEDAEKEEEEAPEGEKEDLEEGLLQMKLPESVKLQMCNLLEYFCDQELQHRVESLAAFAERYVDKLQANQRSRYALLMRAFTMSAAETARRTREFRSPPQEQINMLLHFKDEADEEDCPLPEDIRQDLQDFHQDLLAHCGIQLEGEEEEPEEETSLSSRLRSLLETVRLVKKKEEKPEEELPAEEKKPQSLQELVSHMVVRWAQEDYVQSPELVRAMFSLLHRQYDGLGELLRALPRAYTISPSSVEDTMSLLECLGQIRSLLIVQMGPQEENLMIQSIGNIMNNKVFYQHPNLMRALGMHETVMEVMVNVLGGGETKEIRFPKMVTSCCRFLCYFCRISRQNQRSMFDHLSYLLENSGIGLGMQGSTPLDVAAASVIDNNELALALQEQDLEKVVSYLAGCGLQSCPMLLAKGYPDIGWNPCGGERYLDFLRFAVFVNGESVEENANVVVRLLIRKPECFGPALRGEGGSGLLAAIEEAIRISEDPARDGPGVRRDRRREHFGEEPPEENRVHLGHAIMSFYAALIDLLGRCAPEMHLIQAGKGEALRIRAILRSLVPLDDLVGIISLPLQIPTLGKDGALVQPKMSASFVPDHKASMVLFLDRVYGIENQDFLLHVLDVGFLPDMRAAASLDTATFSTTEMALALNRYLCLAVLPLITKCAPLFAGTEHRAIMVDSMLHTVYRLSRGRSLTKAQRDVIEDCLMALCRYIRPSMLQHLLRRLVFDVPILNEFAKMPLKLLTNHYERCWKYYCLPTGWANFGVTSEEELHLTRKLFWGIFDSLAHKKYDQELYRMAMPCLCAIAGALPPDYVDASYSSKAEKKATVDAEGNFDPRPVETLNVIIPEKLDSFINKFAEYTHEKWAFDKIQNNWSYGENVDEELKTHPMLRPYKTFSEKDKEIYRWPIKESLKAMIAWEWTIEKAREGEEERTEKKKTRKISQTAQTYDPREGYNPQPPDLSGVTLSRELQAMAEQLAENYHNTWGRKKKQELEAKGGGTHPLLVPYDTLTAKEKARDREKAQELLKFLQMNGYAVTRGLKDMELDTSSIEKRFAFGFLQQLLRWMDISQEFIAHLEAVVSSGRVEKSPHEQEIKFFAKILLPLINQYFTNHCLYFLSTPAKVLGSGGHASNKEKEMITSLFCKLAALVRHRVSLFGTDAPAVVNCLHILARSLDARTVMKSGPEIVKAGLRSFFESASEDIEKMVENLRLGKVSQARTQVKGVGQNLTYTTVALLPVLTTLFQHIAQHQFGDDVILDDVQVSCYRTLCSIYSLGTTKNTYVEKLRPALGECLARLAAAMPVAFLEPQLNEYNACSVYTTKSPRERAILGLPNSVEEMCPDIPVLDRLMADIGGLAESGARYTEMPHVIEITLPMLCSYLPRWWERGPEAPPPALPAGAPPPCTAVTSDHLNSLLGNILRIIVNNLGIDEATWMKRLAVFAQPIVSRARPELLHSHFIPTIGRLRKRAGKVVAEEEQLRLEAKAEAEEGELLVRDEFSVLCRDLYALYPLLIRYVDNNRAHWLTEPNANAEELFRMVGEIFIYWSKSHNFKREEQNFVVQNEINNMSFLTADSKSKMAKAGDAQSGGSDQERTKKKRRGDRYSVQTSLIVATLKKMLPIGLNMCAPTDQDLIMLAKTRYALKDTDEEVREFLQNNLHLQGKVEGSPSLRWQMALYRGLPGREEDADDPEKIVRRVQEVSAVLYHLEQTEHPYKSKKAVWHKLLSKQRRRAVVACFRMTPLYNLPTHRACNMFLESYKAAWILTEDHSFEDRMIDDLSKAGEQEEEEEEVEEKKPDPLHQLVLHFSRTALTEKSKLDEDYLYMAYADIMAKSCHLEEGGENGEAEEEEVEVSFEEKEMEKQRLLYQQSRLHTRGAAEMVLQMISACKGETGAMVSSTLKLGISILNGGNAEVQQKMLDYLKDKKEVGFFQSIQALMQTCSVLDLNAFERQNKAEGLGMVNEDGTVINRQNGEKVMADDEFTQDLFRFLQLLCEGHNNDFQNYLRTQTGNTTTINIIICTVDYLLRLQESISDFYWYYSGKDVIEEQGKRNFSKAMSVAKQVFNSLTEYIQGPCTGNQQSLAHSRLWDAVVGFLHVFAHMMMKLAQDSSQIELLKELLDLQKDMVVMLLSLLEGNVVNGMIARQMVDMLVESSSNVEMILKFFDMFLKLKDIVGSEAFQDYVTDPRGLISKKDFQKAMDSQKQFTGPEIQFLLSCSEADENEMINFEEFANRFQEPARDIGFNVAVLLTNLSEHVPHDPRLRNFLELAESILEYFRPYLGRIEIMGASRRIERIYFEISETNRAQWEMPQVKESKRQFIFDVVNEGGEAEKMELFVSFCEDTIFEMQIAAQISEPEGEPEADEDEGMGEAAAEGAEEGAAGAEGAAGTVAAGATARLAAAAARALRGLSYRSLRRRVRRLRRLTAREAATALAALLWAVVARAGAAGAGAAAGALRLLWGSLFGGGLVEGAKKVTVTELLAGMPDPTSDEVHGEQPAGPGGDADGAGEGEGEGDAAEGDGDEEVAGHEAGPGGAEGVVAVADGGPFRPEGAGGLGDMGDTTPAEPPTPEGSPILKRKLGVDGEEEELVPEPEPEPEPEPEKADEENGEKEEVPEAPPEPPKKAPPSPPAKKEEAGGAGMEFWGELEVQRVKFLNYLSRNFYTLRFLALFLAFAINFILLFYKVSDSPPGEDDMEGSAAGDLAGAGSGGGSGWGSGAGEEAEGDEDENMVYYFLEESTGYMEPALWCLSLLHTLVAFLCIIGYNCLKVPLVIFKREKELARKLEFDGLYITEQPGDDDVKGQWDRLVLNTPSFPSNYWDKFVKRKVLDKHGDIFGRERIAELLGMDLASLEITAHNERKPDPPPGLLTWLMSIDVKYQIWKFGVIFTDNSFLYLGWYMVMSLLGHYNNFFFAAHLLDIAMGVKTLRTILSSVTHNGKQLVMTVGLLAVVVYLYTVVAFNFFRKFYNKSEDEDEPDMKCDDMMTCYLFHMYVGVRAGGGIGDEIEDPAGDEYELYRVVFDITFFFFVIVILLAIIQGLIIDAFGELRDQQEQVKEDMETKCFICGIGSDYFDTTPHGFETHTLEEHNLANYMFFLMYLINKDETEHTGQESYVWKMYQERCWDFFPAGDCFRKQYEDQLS

On to `CC(C)[C@@]1(O)[C@@H](OC(=O)c2cc[nH]c2)[C@@]2(O)[C@]3(C)C[C@@]4(O)O[C@@]5([C@H](O)[C@@H](C)CC[C@]35O)[C@@]2(O)[C@@]41C` [RYANODINE], for which the IC50 was 34 nM in assay [1], 3.3 nM in assay [2] and 3.5 nM in assay [3]. The Relative activity in assay [4] and in assay [5] was 100 in each case.

Turning to `CC1CCC2(O)C3(C)CC4(O)OC2(NC1=O)C1(O)C3(O)C(OC(=O)c2ccc[nH]2)C(O)(C(C)C)C41C` (stereo not given), the Relative activity was 11 in assay [6], 7.4 in assay [7] and 42 in assay [4].

As to `CC(C)C1(O)C(OC(=O)c2ccc[nH]2)C2(O)C3(C)CC4(O)OC5(CC(O)CCC35O)C2(O)C41C` (stereo not given), the Relative activity was determined as 28 in assay [6], 0.42 in assay [7] and 0.2 in assay [4].

In assay [4], `C=C1CCC2(O)C3(C)CC4(O)OC2(C1OC(=O)c1ccccc1)C1(O)C3(O)C(OC(=O)c2ccc[nH]2)C(O)(C(C)C)C41C` (stereo not given) gave a Relative activity of 3.9.

Consider `CC1CCC2(O)C3(C)CC4(O)OC2(C1O)C1(O)C3(O)C(OC(=O)c2ccc[nH]2)C(O)(C(C)C)C41C` (stereo not given), for which the values for the Relative activity in assay [6] and in assay [4] were 34 and 97, respectively.

`CC(C)[C@@]1(O)[C@@H](OC(=O)c2ccc[nH]2)[C@@]2(O)[C@@]3(C)C[C@]4(O)O[C@@]5([C@H](O)[C@@H](C)CC[C@]35O)[C@@]2(O)[C@@]14C` [RYANODINE] gave an inhibition constant (Ki) in assay [8] of 1.8 nM.

Turning to `CONC1C(C)CCC2(O)C3(C)CC4(O)OC12C1(O)C3(O)C(OC(=O)c2ccc[nH]2)C(O)(C(C)C)C41C` (stereo not given), the values for the Relative activity in assay [6], in assay [7] and in assay [4] were 31, 36 and 68, respectively.

`CC1CCC2(O)C3(C)CC4(O)OC2(C1N)C1(O)C3(O)C(OC(=O)c2ccc[nH]2)C(O)(C(C)C)C41C` (stereo not given) returned a Relative activity in assay [4] of 68.

Consider `CO/N=C1\C(C)CCC2(O)C3(C)CC4(O)OC12C1(O)C3(O)C(OC(=O)c2ccc[nH]2)C(O)(C(C)C)C41C` (stereo not given), for which the Relative activity stood at 34 in assay [6], 17 in assay [7] and 13 in assay [4].

As for `CC1=CCC2(O)C3(C)CC4(O)OC2(C1O)C1(O)C3(O)C(OC(=O)c2ccc[nH]2)C(O)(C(C)C)C41C` (stereo not given), the Relative activity in assay [6] is 11; in assay [4], 26.

In assay [4], `CC(C)C1(O)C(OC(=O)c2ccc[nH]2)C2(O)C3(C)CC4(O)OC5(CCCCC35O)C2(O)C41C` (stereo not given) yielded a Relative activity of 6.5.

Source of the values: ChEMBL document CHEMBL1129336, “Ryanodine action at calcium release channels. 2. relation to substituents of the cyclohexane ring” (J Med Chem, 1996).
